Measured values as given in ChEMBL document CHEMBL4251655 (Eur J Med Chem, 2018).
The source made the active and inactive calls. No cut-off for these calls is given here.

Target: T1, Mitogen-activated protein kinase kinase kinase 5 (Homo sapiens) (UniProt Q99683)
T1 sequence (whole entry): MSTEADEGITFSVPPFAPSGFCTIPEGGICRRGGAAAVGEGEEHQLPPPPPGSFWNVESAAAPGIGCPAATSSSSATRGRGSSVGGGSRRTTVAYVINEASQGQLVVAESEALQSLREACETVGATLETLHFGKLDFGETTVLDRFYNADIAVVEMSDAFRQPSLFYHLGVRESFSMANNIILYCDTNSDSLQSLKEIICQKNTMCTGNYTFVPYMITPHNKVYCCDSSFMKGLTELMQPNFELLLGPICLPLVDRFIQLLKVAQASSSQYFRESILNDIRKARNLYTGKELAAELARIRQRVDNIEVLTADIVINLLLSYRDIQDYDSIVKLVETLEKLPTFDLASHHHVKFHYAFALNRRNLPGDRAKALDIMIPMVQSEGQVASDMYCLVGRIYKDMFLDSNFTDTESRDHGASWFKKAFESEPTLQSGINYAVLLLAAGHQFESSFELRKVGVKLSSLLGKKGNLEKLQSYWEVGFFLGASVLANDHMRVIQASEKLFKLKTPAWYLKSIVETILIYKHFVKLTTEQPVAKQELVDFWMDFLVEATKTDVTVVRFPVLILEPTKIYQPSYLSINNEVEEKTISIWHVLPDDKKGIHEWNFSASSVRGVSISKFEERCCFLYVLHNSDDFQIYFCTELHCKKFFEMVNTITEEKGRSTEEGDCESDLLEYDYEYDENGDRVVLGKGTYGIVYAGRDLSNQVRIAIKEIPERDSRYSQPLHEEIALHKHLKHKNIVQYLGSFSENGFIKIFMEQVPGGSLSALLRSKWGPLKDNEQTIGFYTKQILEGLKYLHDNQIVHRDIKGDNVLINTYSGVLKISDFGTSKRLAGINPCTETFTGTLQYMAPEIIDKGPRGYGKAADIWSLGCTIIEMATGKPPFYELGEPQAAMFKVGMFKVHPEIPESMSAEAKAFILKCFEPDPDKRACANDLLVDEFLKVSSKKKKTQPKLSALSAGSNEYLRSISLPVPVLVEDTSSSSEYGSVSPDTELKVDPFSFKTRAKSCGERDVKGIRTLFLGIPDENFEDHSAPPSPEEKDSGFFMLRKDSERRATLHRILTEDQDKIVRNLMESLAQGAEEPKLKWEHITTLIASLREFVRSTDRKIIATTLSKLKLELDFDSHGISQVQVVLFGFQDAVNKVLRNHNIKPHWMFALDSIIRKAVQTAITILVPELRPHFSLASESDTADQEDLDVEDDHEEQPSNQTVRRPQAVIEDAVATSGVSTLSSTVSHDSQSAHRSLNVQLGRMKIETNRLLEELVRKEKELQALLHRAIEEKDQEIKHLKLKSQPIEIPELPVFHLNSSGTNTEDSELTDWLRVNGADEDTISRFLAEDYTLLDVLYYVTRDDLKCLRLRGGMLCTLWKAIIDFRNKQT
Assay: Inhibition of recombinant full length human ASK1 expressed in HEK293/AP1-Luc cells assessed as reduction in autophosphorylation at Thr-838 residue at 10 uM after 30 mins by Western blot analysis
Assay type: cell-based
Method in brief: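 Stable HEK293/AP-1luc pools expressing wild-type or K709R full-length human ASK1 (or parental cells) plated in DMEM with 10% FBS, Geneticin and puromycin. Next day, washed in serum-free medium, then treated with 10 μM compound (final) at 37 °C for 30 min. Cells lysed in M-PER with protease/phosphatase inhibitors; protein by BCA; Western blot for ASK1, phospho-Thr838 ASK1 and α-tubulin.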

COc1ccc(S(C)(=O)=O)cc1C(=O)Nc1cccc(-c2nncn2C(C)C)n1 was tested, and the inhibition was “Active”.
